Assay outcomes (PubChem)
ADAM17 inh: ADAM17 inhibitors, primary screen, biochemical, QFRET. Disintegrin and metalloproteinase domain-containing protein 17 (Homo sapiens), P78536. 0.83% of 370,000 active. recombinant ADAM17, EDANS/DABCYL FRET peptide cleavage. inhibition, % at 6.95 µM;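 active = inhibition above the mean of compounds lying between control limits plus 3 SD, set per campaign, cut at about 8.5% in these data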
Target sequence (P78536 215-824 limits assumed): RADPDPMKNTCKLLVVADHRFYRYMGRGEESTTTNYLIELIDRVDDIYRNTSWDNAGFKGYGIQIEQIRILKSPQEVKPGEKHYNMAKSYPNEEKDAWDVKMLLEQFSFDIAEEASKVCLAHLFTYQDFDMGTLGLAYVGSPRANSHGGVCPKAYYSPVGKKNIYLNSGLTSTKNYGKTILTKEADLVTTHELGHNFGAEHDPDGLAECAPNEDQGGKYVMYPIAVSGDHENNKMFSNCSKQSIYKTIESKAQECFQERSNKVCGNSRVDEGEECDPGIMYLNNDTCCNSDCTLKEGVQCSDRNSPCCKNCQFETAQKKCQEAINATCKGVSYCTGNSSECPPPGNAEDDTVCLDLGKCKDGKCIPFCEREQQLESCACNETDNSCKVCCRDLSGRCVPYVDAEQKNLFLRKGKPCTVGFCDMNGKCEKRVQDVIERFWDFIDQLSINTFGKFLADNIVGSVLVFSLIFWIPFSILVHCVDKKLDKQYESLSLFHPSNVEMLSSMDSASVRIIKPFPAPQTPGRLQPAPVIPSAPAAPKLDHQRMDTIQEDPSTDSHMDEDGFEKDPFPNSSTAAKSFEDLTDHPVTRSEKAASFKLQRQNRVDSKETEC
SKN-1 block: suppressors of acrylamide-induced Pgst-4::GFP reporter in worms, primary screen, SKN-1 inhibitor project, whole organism, uHTS, GFP/RFP fluorescence ratio, strain VP596. C. elegans VP596 Pgst-4::GFP/RFP ratio, 24 h. 0.49% of 360,000 active. inhibition, % at 21.8 µM;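 active = interference check ratio from 0.5 to 1.5 plus GFP to RFP signal ratio inhibition reaching or exceeding a fixed threshold, cut at about 30% in these data, passing the limit was not always enough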
GRIN3A LBD mod: binders of NR3A ligand-binding domain, primary screen, biophysical, differential scanning fluorimetry, uHTS; Glutamate receptor ionotropic, NMDA 3A (GRIN3A) ligand-binding domain; NR3A LBD differential scanning fluorimetry, Tm shift; 0% = protein alone, 100% = glycine-bound protein; Tm shift relative to glycine control, % at 25 µM; 2.5% of 340,000 active; AID 1259313, 2017;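 active = melting temperature shift of at least 10% of the positive control shift, at one fixed dose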
ADAM10 inh: human ADAM10 inhibitors, primary screen, biochemical, QFRET, HTS; Disintegrin and metalloproteinase domain-containing protein 10 (Homo sapiens), O14672; recombinant ADAM10, EDANS/DABCYL FRET peptide cleavage, 3 h; inhibition, % at 7 µM; 0.62% of 370,000 active; AID 720582, 2013;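 active = inhibition above a per-campaign cutoff equal to the mean of compounds falling between control-based bounds plus 3 SD, cut at about 20% in these data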
MT1-MMP act inh: blockers of MT1-MMP proenzyme processing, primary screen, HT1080 RFP-PRO-GFP cells, GFP/RFP fluorescence. AID 651647, 2012. GFP/RFP ratio fluorescence, overnight; percent of plate control window, DMSO zero. GFP/RFP ratio change, % at 20 µM. 0.061% of 360,000 active;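 active = GFP/RFP ratio change of at least 30% with cell ATP level not reduced by more than half and red fluorescence within 50% of control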
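Assay system: HT1080 cells carrying an RFP-PRO-GFP reporter | Dosing: Single dose of 20 µM compound, 1% DMSO final | Incubation: Cells overnight before dosing, compound overnight, 37 °C, 5% CO2 | Evaluation: GFP/RFP fluorescence ratio | Control set: DMSO and RFP-L50D-GFP cell wells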
MPTP block: mitochondrial permeability transition pore inhibitors, primary screen, biochemical, isolated mouse mitochondria, absorbance; Ca2+ swelling absorbance, 30 min; 1.4% of 360,000 active; inhibition, % at 10 µM; AID 602449, 2012;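 active = inhibition of 50% or more, scaled per plate between neutral and stimulator controls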
A number is an active result; n = inactive; x = no result shown. In the library only some 4.7% were active in any assay of this set; here they are far more common.

SMILES | ADAM17 inh | SKN-1 block | GRIN3A LBD mod | ADAM10 inh | MT1-MMP act inh | MPTP block
CCOC(=O)c1sc2nccc(N(C)C)c2c1N=CN(C)C | n | n | n | n | n | n
Cc1nc(-c2cccc(NC(=O)c3ccc(-n4nccc4C)cc3)c2)cs1 | n | n | 23 | n | n | n
Cc1ccc(S(=O)(=O)N(C)C[C@H]2Oc3cc(Br)ccc3S(=O)(=O)N([C@H](C)CO)C[C@@H]2C)cc1 | n | n | x | n | n | n
COc1ccccc1C(=O)Nc1ccc(Br)cc1C | n | 54 | n | n | n | n
O=C(O)C1CC(=O)n2c(nc3ccccc32)S1 (stereo not drawn) | n | n | n | n | n | n
Cc1cccc(NC(=S)Nc2cccc(C(F)(F)F)c2)n1 | n | n | n | n | n | n
COc1cc(/C=C/c2ccc3cccc([N+](=O)[O-])c3n2)ccc1OCC(=O)O | n | n | n | n | n | n
CCCCn1c(N)c(N(CC(C)C)C(=O)c2cc(=O)[nH]c3ccccc23)c(=O)[nH]c1=O | n | n | n | n | n | n
S=c1[nH]nc(-c2cc(-c3ccccc3)n[nH]2)n1/N=C/c1ccc(Cl)cc1 | n | n | n | n | n | n
COc1ccc(C(=O)Nc2nc3ccc4nc(C)sc4c3s2)cc1 | n | n | n | n | n | n
CCCCN1CC(COCc2ccccc2)Oc2cccc(Oc3ccc(F)cc3)c2S1(=O)=O (stereo not drawn) | n | n | 13 | n | n | n
CC(C)(C)c1ccc(-c2noc(-c3ccno3)n2)cc1 | n | n | 12 | n | n | n
CSc1ccc(NC(=O)Nc2ccccc2C(N)=O)cc1 | n | n | 10.4 | n | n | n
CCC1CCCCN1C(=O)CSc1nc2c([nH]c3ccccc32)c(=O)n1C (stereo not drawn) | n | n | 17 | n | n | n
O=C(N/N=C/c1c(O)n(-c2ccc(Cl)cn2)c(=O)c2ccccc12)c1ccncc1 | n | n | n | n | n | n
COc1ccc(/C=C(\C#N)C(=O)OCC(=O)Nc2c(C)cccc2C(C)C)cc1 | n | n | n | n | n | n
CSc1ccccc1C(=O)Nc1ccc2c(c1)CCC2 | n | n | 10 | n | n | n
COc1cc(/C=N/NC(=O)c2cc(-c3cccc(Br)c3)nc3ccccc23)cc(OC)c1O | n | n | 13 | n | n | n
O=C(NCC1CCCO1)C1CCC(=O)N1CCc1ccccc1 (stereo not drawn) | n | n | n | n | n | n
Cc1ccc2[nH]c(-c3ccccc3)c(CN3CCCC3)c(=O)c2c1 | n | n | n | n | n | n
O=C(Nc1ccc(OC(F)F)c(Cl)c1)c1ccccn1 | n | 59 | n | n | n | n
C=CCC[C@@H](Cc1ccc(F)cc1)C(=O)OC[C@H](Cc1c[nH]c2ccccc12)NC(=O)[C@@H](CC=C)CC(=O)N[C@H](CO)Cc1ccccc1 | n | n | 15 | n | n | n
Cc1ccc(Nc2ccc(C(=O)NCCc3ccccc3)cn2)cc1 | n | n | 24 | n | n | n
O=C(CS(=O)(=O)c1c[nH]c2ccccc12)Nc1ccc2c(c1)OCCO2 | n | n | n | n | n | n
O=S1(=O)CCC(NC(=S)NCCNC(=S)NC2CCS(=O)(=O)C2)C1 (stereo not drawn) | n | n | 20.5 | n | n | n
SMILES | ADAM17 inh | SKN-1 block | GRIN3A LBD mod | ADAM10 inh | MT1-MMP act inh | MPTP block
Cc1ccc(C)c(-c2ccc(=O)n(Cc3cccc(Br)c3)n2)c1 | n | n | n | n | n | n
Cc1cccc(-[n+]2c(C)cc(C)c3c(=O)[nH]c(=O)[nH]c32)c1 | n | n | 12 | n | n | n
Cc1cc(C(=O)Nc2ccc(S(=O)(=O)N3CCCC3)cc2)cs1 | n | n | n | n | n | n
O=C(c1cc2ccccc2c(=O)o1)N1CCCC1 | n | x | x | n | x | x
COC(=O)NC(=S)Nc1ccc(Oc2ccc(Cl)cc2)c(Cl)c1 | n | n | n | n | n | n
Cc1sc2ncnc(N/N=C/c3ccc(O)cc3)c2c1C | n | n | 35.0 | n | n | n
O=C(NNC(=O)c1cccc2ccccc12)c1ccc(Cl)cc1Cl | n | n | 23 | n | n | n
COc1cc(/C=C(/C#N)c2ccccc2)ccc1Oc1ccc([N+](=O)[O-])cn1 | n | n | n | n | n | n
O=C(N/N=C/c1ccncc1)c1cc(-c2ccc(Br)s2)[nH]n1 | n | n | 17 | n | n | n
CN(C)CCNc1ncnc2c1sc1nc(N3CCCC3)c3c(c12)CC(C)(C)OC3 | n | 50 | n | n | n | n
COc1cc(NC(=O)c2cccc([N+](=O)[O-])c2)ccc1NC(=O)c1ccco1 | n | n | 27 | n | n | n
Cn1c(Cc2c[nH]c3ccccc23)n[nH]c1=S | n | 44 | n | n | n | n
CCCCN(Cc1cc2cc(OC)ccc2[nH]c1=O)C(=O)c1ccccn1 | n | n | 13 | n | n | n
CCNC(=O)NC(=O)C(C)SCc1ccccc1C (stereo not drawn) | n | n | n | n | n | n
O=C1NC(=S)S/C1=C\c1cc(Cl)cc(Cl)c1O | n | n | 16.6 | n | n | n
COc1cccc(-c2cc(=O)c3cc(NC(=O)c4ccccc4)ccc3[nH]2)c1 | n | n | 26.2 | n | n | n
CCOC(=O)CN1CC23C=CC(O2)C(C(=O)NCc2ccc(C)cc2)C3C1=O (stereo not drawn) | n | n | n | n | n | n
COc1ccccc1CNc1nc(NCc2ccc(NC(C)=O)cc2)c2sccc2n1 | n | n | x | n | n | n
COc1ccc(C(=O)Nc2ccc3ccccc3c2)cc1 | n | n | 21.1 | n | n | n
CC(C)(O)C#Cc1ccc(CNC[C@H]2O[C@@H](n3cnc(C(N)=O)n3)[C@H](O)[C@@H]2O)s1 | n | n | 11 | n | n | n
COc1cccc(NC(=O)COC(=O)c2c3c(nc4ccccc24)CCC(C)C3)c1 (stereo not drawn) | n | n | 19 | n | n | n
CCCC(=O)Nc1ccc2nc(SCC(=O)Nc3ccc(N4CCOCC4)c(Cl)c3)sc2c1 | n | n | n | n | n | n
CC(=O)c1cccc(CN2CCCC(C(=O)Nc3cccc(-n4cccn4)c3)C2)c1 (stereo not drawn) | n | n | 10 | n | n | n
c1ccc(CSc2n[nH]c(-c3ccco3)n2)cc1 | n | n | n | n | n | n
COc1cc2c(cc1NC(=O)c1ccncc1)oc1ccccc12 | x | n | 22.3 | x | n | n
